The entries come from a sample that favours hits as a whole.
HUVEC inhibit = human endothelial cell proliferation inhibition | 1.1% of 86,000 active | HUVEC proliferation, CellTiter-Glo luminescence, 72 h; hits give low values | viability, % at 10 µM (by protocol);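 active = viability at or below 30%; inactive = viability above 30%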
H69AR inhibit = blocks growth of human H69AR lung tumor cells; H69AR lung tumor viability, ATP luminescence, 72 h; hits give low values; viability, % at 10 µM; 6% of 85,000 active;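 active = viability at or below 40%; inactive = viability above 40%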;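 note: multidrug resistant small cell line overexpressing MRP-1 efflux transporter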
Fibroblast inh = blocks proliferation of human lung fibroblasts; AID 719; LL 47 human lung fibroblast viability, ATP luminescence; hits give low values; 1.1% of 85,000 active; viability, % at 10 µM;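 active = viability at or below 50% in the single dose screen; inactive = viability above 50%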;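 note: compound exposure lasted 72 h before the ATP readout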
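Test system: LL 47 human lung fibroblasts / Incubation: 72 h compound exposure at 37 °C after overnight plating / Technique: luminescent ATP detection, CellTiter-Glo / Compound dosing: 0.1% DMSO in all compound wells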
bCat KO growth = beta-catenin-lacking colon tumor cell growth suppression; 1.5% of 140,000 active; viability, % at 10 µM; HCT116 beta-catenin knockout viability, CellTiter-Glo, 60 h; hits give low values;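 active = viability at or under a set limit, the compound median less 4 SD, cut at about 6% in these data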
PTEN del growth = growth suppressors of cells with PTEN tumor suppressor deletion | 1.2% of 140,000 active | HCT116 PTEN-null viability, CellTiter-Glo, 60 h; hits give low values | viability, % at 10 µM | AID 827;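 active = viability at or below a set limit, 4 SD under the median of all tested compounds, cut at about 3.7% in these data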;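 note: PTEN knockout HCT116 line with beta catenin targeted HCT116 as companion control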
Of the large screens only hits and unclear results are named; the others gave an inactive call.

COc1ccc(Nc2ncnc3ccccc23)c(OC)c1	none
CC(C)CN1C(=S)SC(C)(C)C1n1oc(=O)n(-c2ccc(Cl)cc2)c1=O (centres undefined)	bCat KO growth 2.3, PTEN del growth 0.8
Nn1c(SCC(=O)NC2CCCCC2)nnc1-c1ccc(Cl)cc1	none
O=C(NC1CCCCC1)C(c1cccnc1)N(C(=O)CCl)c1ccccc1Cl (centres undefined)	none (no result: HUVEC inhibit, H69AR inhibit, Fibroblast inh)
Cc1c(C(=O)OCC(C)C)[nH]c2c1C(=O)CC(c1ccco1)C2 (centres undefined)	H69AR inhibit 16.7
CCOC(=O)C=Nc1c(N)n(C)c(=O)n(C)c1=O	none (no result: HUVEC inhibit, H69AR inhibit, Fibroblast inh)
COc1ccccc1C(=O)Nc1cc2cc(Br)ccc2oc1=O	none
OCCN1CCN(c2nc(-c3ccccc3)nc3c2oc2ccccc23)CC1	HUVEC inhibit 12, H69AR inhibit 24, Fibroblast inh 20
Cc1cc(NC(=O)c2ccc(C)s2)n(-c2nc3ccccc3[nH]2)n1	none (no result: HUVEC inhibit, H69AR inhibit, Fibroblast inh)
N#Cc1ccc(-c2ccc(F)cc2)nc1Oc1ccc(Cl)c(Cl)c1	bCat KO growth 2.0, PTEN del growth 1.7 (no result: HUVEC inhibit, H69AR inhibit, Fibroblast inh)
COc1ccc(-c2cn3c(C)c(C(=O)Nc4cccc(NC(C)=O)c4)sc3n2)cc1	HUVEC inhibit 23, H69AR inhibit 26
O=c1c2ccccc2sn1-c1cc(S(=O)(=O)N2CCOCC2)ccc1N1CCCC1	H69AR inhibit 1.0
CCCOc1ccc2ccccc2c1/C=N/n1c(C)nnc1-n1nc(C)cc1C	H69AR inhibit 24
Cc1ccc(S(=O)(=O)NC2OC(=O)C(Cl)=C2Cl)cc1 (centres undefined)	H69AR inhibit 7.0
O=C(/C=C/NNC(=O)c1cccc(Br)c1)c1cccc(Br)c1	none
COc1cc2c(C(=O)NCc3ccc4c(c3)OCO4)cn(CC(C)C)c(=O)c2cc1OC	Fibroblast inh 42
COc1ccc2nc(NC(=S)N(C)C)sc2c1	none
COc1cccc(CC(=S)N2CCOCC2)c1	none (no result: HUVEC inhibit, H69AR inhibit, Fibroblast inh)
Cc1cccc(-c2cc3nc4c(c(N5CCC6(CC5)OCCO6)n3n2)CCCC4)c1	H69AR inhibit 30.8 (no result: bCat KO growth, PTEN del growth)
O=C1NCCCc2c1oc1ccc(O)cc21	none
Cc1nnc(NC(=O)c2c(-c3ccccc3)noc2C)s1	none
Cc1ccccc1-n1nc(C(=O)c2cccs2)cc(-c2nc3ccccc3[nH]2)c1=N	H69AR inhibit 38
CCc1ccc(-c2nc(CN3CCC(C(=O)N4CCN(c5ccccn5)CC4)CC3)c(C)o2)cc1	H69AR inhibit 39, bCat KO growth 1.9, PTEN del growth 1.1
CC(C)c1ccc(-c2c(C#N)c(N)nc(SCC(=O)N3CCCCCC3)c2C#N)cc1	none
O=C(CSc1nc(C2CCCCC2)n(-c2ccccc2)n1)NCC(F)(F)F	none (no result: HUVEC inhibit, H69AR inhibit, Fibroblast inh)
O=C(NC1CCCCC1)C(c1cccnc1)N(C(=O)CCl)c1ccc(F)cc1 (centres undefined)	bCat KO growth 4.2, PTEN del growth 3.0 (no result: HUVEC inhibit, H69AR inhibit, Fibroblast inh)
COc1ccc(NC(=O)c2cccnc2SC)cc1S(=O)(=O)N1CCCCC1	none (no result: HUVEC inhibit, H69AR inhibit, Fibroblast inh)
Cc1ccc(C(=O)N/C(N)=N/c2nc3ccccc3o2)cc1	none
CCOC(=O)c1sc(NC(=O)c2ccc(S(=O)(=O)N3CCCCC3)cc2)nc1-c1ccccc1	none (no result: HUVEC inhibit, H69AR inhibit, Fibroblast inh)
Cc1ccccc1C1CC(c2ccccc2OC(F)F)Nc2ncnn21 (centres undefined)	H69AR inhibit 0.6
CCCCOc1ccc(CC(=O)NO)cc1	H69AR inhibit 4.8
CCn1c2ccccc2c2cc(NC(=O)CSc3nnc(-c4ccc(OC)c(OC)c4)n3N)ccc21	H69AR inhibit 22.0
CCOc1ccc2cc(C#N)c(SCC(=O)N3CCOCC3)nc2c1	none
CCOC(=O)/C=C1\Nc2ccccc2OC1=O	none (no result: HUVEC inhibit, H69AR inhibit, Fibroblast inh)
CCOC(=O)Cn1cnc(-c2ccc([N+](=O)[O-])cc2)c1	none (no result: HUVEC inhibit, H69AR inhibit, Fibroblast inh)
CC(C)N1C(=O)/C(=C/c2nc3ccccc3c(=O)n2-c2ccccc2)c2ccccc21	bCat KO growth 2.5, PTEN del growth 2.1 (no result: HUVEC inhibit, H69AR inhibit, Fibroblast inh)
O=C(c1ccc(F)cc1)C(CCCCCC(CN1CCOCC1)C(=O)c1ccc(F)cc1)CN1CCOCC1 (centres undefined)	H69AR inhibit 22.6
N=C1SC(c2ccccc2)C(=O)N1c1ncc(Cc2ccccc2Cl)s1 (centres undefined)	none (no result: HUVEC inhibit, H69AR inhibit, Fibroblast inh)
C(=N\Nc1nc(Nc2ccccc2)nc(N2CCOCC2)n1)/c1c[nH]c2ccccc12	none (no result: HUVEC inhibit, H69AR inhibit, Fibroblast inh)
O=C(Nc1cccc(Cl)c1)C1CCCN(S(=O)(=O)c2ccc(F)cc2)C1 (centres undefined)	H69AR inhibit 29
CCC(Oc1ccccc1)C(=O)NCCOC (centres undefined)	none (no result: HUVEC inhibit, H69AR inhibit, Fibroblast inh)
O=C(CSc1nnc(SCc2ccc(Cl)cc2)s1)N/N=C/c1c[nH]c2ccccc12	bCat KO growth 5.2 (no result: HUVEC inhibit, H69AR inhibit, Fibroblast inh)
CC(C)CCN1CN(S(=O)(=O)c2cccs2)c2nc3ccccc3nc21	H69AR inhibit 37
O=C(NC(c1ccccc1)c1cc(Cl)c2cccnc2c1O)c1cccnc1 (centres undefined)	none (no result: HUVEC inhibit, H69AR inhibit, Fibroblast inh)
CC(C)(C)c1nc2c(Br)cc(Br)cc2c(=O)o1	none (no result: HUVEC inhibit, H69AR inhibit, Fibroblast inh)
COc1ccc(N2C(=O)NC3CC2(C)Oc2ccccc23)cc1OC (centres undefined)	H69AR inhibit 25.8
Cc1cc(NC(=O)c2cnn3c(C(F)(F)F)cc(-c4ccccc4)nc23)no1	H69AR inhibit 38
CC(C)N1C(=O)C(Cc2nc3ccccc3c(=O)n2-c2ccccc2)c2ccccc21 (centres undefined)	none (no result: HUVEC inhibit, H69AR inhibit, Fibroblast inh)
O=C(CSc1nnc(COc2ccccc2)n1Cc1ccco1)c1ccc(F)cc1	H69AR inhibit 39
CCOC(=O)c1cnc(-n2nc(C)cc2C)nc1NCc1ccccc1	H69AR inhibit 2.4
Cc1nc(NC(=O)c2ccccc2)sc1-c1csc(NCc2ccco2)n1	H69AR inhibit 18
O=C(N/N=C/c1ccccc1OC(=O)c1ccc2c(c1)OCO2)c1cccc(F)c1	bCat KO growth 5.0, PTEN del growth 3.4 (no result: HUVEC inhibit, H69AR inhibit, Fibroblast inh)
Cc1ccc(-c2nc(NCCN3CCOCC3)c3ccccc3n2)cc1	none
COCCOC(=O)c1[nH]c2c(c1C)C(=O)CC(c1cc(OC)ccc1OC)C2 (centres undefined)	none (no result: HUVEC inhibit, H69AR inhibit, Fibroblast inh)
C=CCN(CC=C)c1cnn(-c2nc3ccccc3[nH]2)c(=O)c1Cl	none (no result: HUVEC inhibit, H69AR inhibit, Fibroblast inh)
COc1ccc(OC)c(Nc2ncnc3c2cnn3-c2cccc(C)c2)c1	H69AR inhibit 23
CCC1Oc2ccc(C)cc2N(CC(=O)NCC2COc3ccccc3O2)C1=O (centres undefined)	none
Cn1c(C(C#N)C(=O)c2ccco2)nc2ccccc21 (centres undefined)	H69AR inhibit 32.6
COc1ccc(C(=O)NC(Nc2ccccc2)C(Cl)(Cl)Cl)cc1 (centres undefined)	none (no result: HUVEC inhibit, H69AR inhibit, Fibroblast inh)
COc1ccc(O)c(C(=O)CC(=O)c2ccc(F)cc2)c1	none (no result: HUVEC inhibit, H69AR inhibit, Fibroblast inh)
CC1CCCCN1C(=O)CSc1nnc(-c2c[nH]c3ccccc23)o1 (centres undefined)	H69AR inhibit 22

Screening data deposited in PubChem by SRMLSC.
